# Calls of active or inactive are those of the source. The rule behind the calls is not given here.
# Assays:
# Staphylococcus aureus [1] = assay: Antimicrobial activity against methicillin-resistant Staphylococcus aureus 25762 assessed as biofilm formation at 100 uM after 48 hrs by crystal violet staining-based spectrophotometry relative to control; assay type: functional
# Streptococcus mutans [2] = assay: Antimicrobial activity against Streptococcus mutans 240 assessed as biofilm formation at 100 uM after 48 hrs by crystal violet staining-based spectrophotometry relative to control; assay type: functional
# In short: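 Single-concentration screen in a modified biofilm-formation assay. Compound at 100 µM. Biofilm formed is expressed as a percentage of the negative control. Values are the mean of three independent experiments.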
# Pseudomonas aeruginosa = assay: Antimicrobial activity against Pseudomonas aeruginosa 6121 assessed as inhibition of biofilm formation after 24 hrs by crystal violet staining-based spectrophotometry; assay type: functional, organism-based
# Staphylococcus aureus [3] = assay: Antimicrobial activity against methicillin-resistant Staphylococcus aureus 25762 assessed as inhibition of biofilm formation after 48 hrs by crystal violet staining-based spectrophotometry; assay type: functional
# Streptococcus mutans [4] = assay: Antimicrobial activity against Streptococcus mutans 240 assessed as inhibition of biofilm formation after 48 hrs by crystal violet staining-based spectrophotometry; assay type: functional
SMILES,Activity (Staphylococcus aureus [1]),Activity (Streptococcus mutans [2]),inhibition (Pseudomonas aeruginosa),MBIC50 (Staphylococcus aureus [3]) [µM],MBIC50 (Streptococcus mutans [4]) [µM]
Nc1nc(/C=C/CNC(=O)c2cc3ccccc3[nH]2)c[nH]1,inactive,inactive,inactive,,
Cl.Nc1nc(-c2cccc(NC(=O)c3cc4cc(F)ccc4[nH]3)c2)c[nH]1,inactive,8.7%,inactive,,
Nc1nc(/C=C/CNC(=O)c2cc3cc(F)ccc3[nH]2)c[nH]1,8.1%,18.7%,inactive,60,60
Nc1ncc(/C=C/CNC(=O)c2cc(Br)c(Br)[nH]2)[nH]1 [OROIDIN],inactive,18%,,,
Cl.Nc1nc(-c2cccc(NC(=O)c3cc4sccc4[nH]3)c2)c[nH]1,23%,10.1%,inactive,90,60
Cl.Nc1nc(-c2ccc(NC(=O)c3cc4cc(F)ccc4[nH]3)cc2)c[nH]1,10.9%,3.9%,inactive,60,50
CNc1nc(-c2cccc(NC(=O)c3cc4ccccc4[nH]3)c2)c[nH]1.Cl,19.1%,8.8%,inactive,70,80
CC(C)(C)OC(=O)n1cc(-c2cccc(NC(=O)c3cc4ccccc4[nH]3)c2)nc1N,inactive,30.6%,inactive,,
Cl.Nc1nc(-c2cccc(NC(=O)c3cc4cc(Cl)ccc4[nH]3)c2)c[nH]1,44%,6.8%,inactive,,
Nc1ccc2[nH]c(C(=O)Nc3cccc(-c4c[nH]c(N)n4)c3)cc2c1,inactive,inactive,inactive,,
Cl.Nc1nc(-c2cccc(NC(=O)c3cc4cc(O)ccc4[nH]3)c2)c[nH]1,inactive,53.4%,inactive,,
Cl.Nc1nc(-c2cccc(NC(=O)c3c[nH]c4ccccc34)c2)c[nH]1,inactive,23.9%,inactive,,
CC(C)(C)OC(=O)n1cc(-c2cccc(NC(=O)c3cc4cc(O)ccc4[nH]3)c2)nc1N,inactive,57.6%,inactive,,
Cl.Nc1nc(-c2cccc(NC(=O)c3cc4cc([N+](=O)[O-])ccc4[nH]3)c2)c[nH]1,inactive,33.3%,inactive,,
CC(C)(C)OC(=O)n1cc(-c2cccc(NC(=O)c3cc4cc(N)ccc4[nH]3)c2)nc1N,inactive,inactive,inactive,,
Cl.Nc1nc(-c2cccc(NC(=O)c3cc4cc(OCc5ccccc5)ccc4[nH]3)c2)c[nH]1,31.4%,8.2%,inactive,,
Cl.Nc1nc(-c2ccc(NC(=O)c3cc4ccccc4[nH]3)cc2)c[nH]1,11.1%,8.1%,inactive,90,60
COc1ccc2[nH]c(C(=O)Nc3cccc(-c4c[nH]c(N)n4)c3)cc2c1.Cl,inactive,10.5%,inactive,,
Cl.Nc1nc(-c2cccc(NC(=O)c3cc4ccccc4[nH]3)c2)c[nH]1,13.9%,14.2%,inactive,,
Cl.Nc1nc(-c2ccc(NC(=O)c3cc4cc(Cl)ccc4[nH]3)cc2)c[nH]1,inactive,38.2%,inactive,,
CC(C)(C)OC(=O)n1cc(-c2cccc(NC(=O)c3cc4cc(OC(F)(F)F)ccc4[nH]3)c2)nc1N,inactive,inactive,inactive,,

# — ChEMBL document CHEMBL3259692, “Inhibition of biofilm formation by conformationally constrained indole-based analogues of the marine alkaloid oroidin” (2014)
